Source: ChEMBL document CHEMBL1629518, “Structure-based approach to nanomolar, water soluble matrix metalloproteinases inhibitors (MMPIs)” (Eur J Med Chem, 2010)
Values after ≈ are worked out from the molar mass of the structure shown.

What was measured:
[1] = target: Macrophage metalloelastase (Homo sapiens, UniProt P39900); assay: Inhibition of MMP12 by fluorimetric assay
Procedure, shortened: (§1)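 Enzyme source was the catalytic domain of each MMP. Inhibition was reported as Ki values.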

[2] = Solubility of the compound in water; format: physicochemical
[3] = target: Neutrophil collagenase (Homo sapiens, UniProt P22894); assay: Inhibition of MMP8 by fluorimetric assay; procedure, shortened: as §1
[4] = target: T1, Matrilysin (Homo sapiens, UniProt P09237); assay: Inhibition of MMP7 by fluorimetric assay; procedure, shortened: as §1
T1 sequence (P09237 whole entry): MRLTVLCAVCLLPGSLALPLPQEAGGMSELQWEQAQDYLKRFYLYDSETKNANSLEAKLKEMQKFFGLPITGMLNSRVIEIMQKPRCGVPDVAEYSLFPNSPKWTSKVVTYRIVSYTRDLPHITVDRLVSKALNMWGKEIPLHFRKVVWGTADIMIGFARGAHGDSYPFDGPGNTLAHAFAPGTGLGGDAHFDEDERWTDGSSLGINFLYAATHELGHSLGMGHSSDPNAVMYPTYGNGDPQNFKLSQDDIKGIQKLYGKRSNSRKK

[5] = target: Collagenase 3 (Homo sapiens, UniProt P45452); assay: Inhibition of MMP13 by fluorimetric assay; procedure, shortened: as §1
[6] = target: T2, Interstitial collagenase (Homo sapiens, UniProt P03956); assay: Inhibition of MMP1 by fluorimetric assay; procedure, shortened: as §1
T2 sequence (P03956 whole entry): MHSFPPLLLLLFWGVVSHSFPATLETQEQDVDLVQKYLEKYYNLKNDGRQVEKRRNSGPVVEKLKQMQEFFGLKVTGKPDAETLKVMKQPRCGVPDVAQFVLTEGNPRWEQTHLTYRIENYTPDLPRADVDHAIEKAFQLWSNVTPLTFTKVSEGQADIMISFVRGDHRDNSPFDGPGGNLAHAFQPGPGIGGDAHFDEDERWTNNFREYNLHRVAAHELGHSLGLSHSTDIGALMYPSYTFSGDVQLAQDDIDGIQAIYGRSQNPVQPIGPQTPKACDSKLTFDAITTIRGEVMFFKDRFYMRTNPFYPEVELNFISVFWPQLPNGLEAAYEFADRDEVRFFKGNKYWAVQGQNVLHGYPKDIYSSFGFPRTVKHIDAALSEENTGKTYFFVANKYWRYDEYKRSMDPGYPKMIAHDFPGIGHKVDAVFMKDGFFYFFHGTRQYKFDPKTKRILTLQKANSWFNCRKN

Chain of Macrophage metalloelastase (P39900 whole entry, the tested form may be a part): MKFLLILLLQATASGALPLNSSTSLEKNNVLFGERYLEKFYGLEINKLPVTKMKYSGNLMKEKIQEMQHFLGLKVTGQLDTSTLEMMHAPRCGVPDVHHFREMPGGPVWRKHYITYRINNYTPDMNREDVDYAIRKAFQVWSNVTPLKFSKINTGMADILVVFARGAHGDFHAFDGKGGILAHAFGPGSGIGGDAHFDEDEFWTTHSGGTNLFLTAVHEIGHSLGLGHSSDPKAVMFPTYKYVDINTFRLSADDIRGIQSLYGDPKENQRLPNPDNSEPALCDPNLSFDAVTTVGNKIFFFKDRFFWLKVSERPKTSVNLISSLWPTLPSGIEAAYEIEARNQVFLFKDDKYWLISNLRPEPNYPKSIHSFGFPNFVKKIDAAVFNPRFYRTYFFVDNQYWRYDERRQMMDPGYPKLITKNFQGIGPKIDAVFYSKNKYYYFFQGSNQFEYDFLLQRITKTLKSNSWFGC
Chain of Neutrophil collagenase (P22894 whole entry): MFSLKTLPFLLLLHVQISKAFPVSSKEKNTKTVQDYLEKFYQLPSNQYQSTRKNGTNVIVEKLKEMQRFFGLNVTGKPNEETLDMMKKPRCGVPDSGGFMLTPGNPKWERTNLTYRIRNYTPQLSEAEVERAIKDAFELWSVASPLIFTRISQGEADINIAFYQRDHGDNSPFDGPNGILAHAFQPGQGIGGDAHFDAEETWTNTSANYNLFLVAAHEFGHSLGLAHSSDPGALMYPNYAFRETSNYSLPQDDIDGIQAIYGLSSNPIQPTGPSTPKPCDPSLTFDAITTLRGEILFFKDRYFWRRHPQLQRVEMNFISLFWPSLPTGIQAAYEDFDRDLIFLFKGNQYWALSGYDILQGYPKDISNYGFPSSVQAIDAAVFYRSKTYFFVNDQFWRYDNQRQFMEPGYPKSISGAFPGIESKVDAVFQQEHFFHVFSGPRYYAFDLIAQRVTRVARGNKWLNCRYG

Structure (SMILES) | Ki [1] [nM] | solubility [2] [mg/mL] | Ki [3] [nM] | Ki [4] [nM] | Ki [5] [nM] | Ki [6] [nM]
O=C(CN(CCO)S(=O)(=O)c1ccc(F)cc1)NO | 40 | 20 (≈ 68.4 mM) | 173 | 3000 | 46 | 151
O=C(CN(C[C@H](O)CO)S(=O)(=O)c1ccc(-c2ccccc2)cc1)NO | 60 | < 1 | 48 | 4000 | 18 | 742
COc1ccc(S(=O)(=O)N(CCO[C@@H]2O[C@H](CO)[C@@H](O)[C@H](O)[C@H]2O)CC(=O)NO)cc1 |  | 20 (≈ 42.9 mM) | 9.1 | 2000 | 1.7 | 286
O=C(CN(CCO)S(=O)(=O)c1ccc(-c2ccccc2)cc1)NO |  | 20 (≈ 57.1 mM) | 4.6 | 1600 | 2.7 | 67
COc1ccc(S(=O)(=O)N(CC(=O)NO)CC(C)C)cc1 | 4.3 | 20 (≈ 63.2 mM) | 9 | 13000 | 3.1 | 

Next, values leading:

Ki [1] [nM] | solubility [2] [mg/mL] | Ki [3] [nM] | Ki [4] [nM] | Ki [5] [nM] | Ki [6] [nM] | Structure (SMILES)
11 | 20 (≈ 65.7 mM) | 10 | 984 | 2.9 | 287 | COc1ccc(S(=O)(=O)N[C@@H](C(=O)NO)[C@@H](C)O)cc1
7.6 | 20 (≈ 65.7 mM) | 13 | 1500 | 1 | 128 | COc1ccc(S(=O)(=O)N(CCO)CC(=O)NO)cc1
6 | 20 (≈ 68.9 mM) | 9 | 823 | 2.2 | 143 | COc1ccc(S(=O)(=O)N[C@H](CO)C(=O)NO)cc1
8 | 20 (≈ 59.8 mM) | 24 | 9000 | 3.6 | 160 | COc1ccc(S(=O)(=O)N(CC(=O)NO)C[C@H](O)CO)cc1
7 | 20 (≈ 54.9 mM) | 8 | 344 | 1.7 | 32 | COc1ccc(S(=O)(=O)N(C[C@H](O)CO)[C@H](CO)C(=O)NO)cc1
